Experimental data published in ChEMBL document CHEMBL1158795 (J Nat Prod, 2005).
Activity calls are given as the source filed them. The rule behind the calls is not given here.

Tests used:
[1] = system: T47D; experiment: Inhibition of hypoxia-induced VEGF expression in human T47D cells at 0.3 uM after 16 hrs by ELISA; assay type: cell-based
Procedure, shortened: (§1)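 T47D cells given compound for 30 min before hypoxia (1% O2) for 16 h. VEGF protein in cell lysates measured by ELISA, normalized to cellular protein. Representative experiment in triplicate; significance p < 0.05 versus untreated control.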

[2] = biological target: Aryl hydrocarbon receptor nuclear translocator (Homo sapiens) (UniProt P27540); experiment: Inhibition of hypoxia-induced HIF1beta activation in human T47D cells at 0.3 uM after 4 hrs by Western blotting; assay type: cell-based
Chain of Aryl hydrocarbon receptor nuclear translocator (Homo sapiens) (P27540 whole entry): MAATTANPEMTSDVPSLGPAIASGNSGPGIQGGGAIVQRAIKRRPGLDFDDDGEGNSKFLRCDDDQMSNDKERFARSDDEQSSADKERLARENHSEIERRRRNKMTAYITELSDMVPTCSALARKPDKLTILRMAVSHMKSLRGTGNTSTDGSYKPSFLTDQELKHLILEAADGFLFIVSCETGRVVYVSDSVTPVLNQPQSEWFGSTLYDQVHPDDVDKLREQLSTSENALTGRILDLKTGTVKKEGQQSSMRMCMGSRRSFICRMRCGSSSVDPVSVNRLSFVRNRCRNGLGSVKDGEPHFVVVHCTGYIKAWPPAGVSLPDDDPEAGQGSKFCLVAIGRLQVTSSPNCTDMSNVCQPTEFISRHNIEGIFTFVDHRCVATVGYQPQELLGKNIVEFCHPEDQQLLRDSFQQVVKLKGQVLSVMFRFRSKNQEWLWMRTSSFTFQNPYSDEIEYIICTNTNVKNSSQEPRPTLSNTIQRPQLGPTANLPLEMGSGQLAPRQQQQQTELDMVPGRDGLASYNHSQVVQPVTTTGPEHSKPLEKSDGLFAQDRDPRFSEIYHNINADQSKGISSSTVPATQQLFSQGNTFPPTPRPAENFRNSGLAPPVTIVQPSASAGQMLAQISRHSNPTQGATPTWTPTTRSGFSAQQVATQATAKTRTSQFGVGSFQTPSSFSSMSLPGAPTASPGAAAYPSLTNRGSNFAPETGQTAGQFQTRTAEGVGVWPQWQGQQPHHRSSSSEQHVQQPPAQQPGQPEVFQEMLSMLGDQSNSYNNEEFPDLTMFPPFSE
Procedure, shortened: (§2)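 T47D cells exposed to compound 30 min, then hypoxia (1% O2/94% N2/5% CO2) 4 h. Nuclear extracts prepared; HIF-1α probed by Western blot with monoclonal antibody, membrane stripped and reprobed for HIF-1β with monoclonal anti-HIF-1β antibody.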

[3] = Inhibition of luciferase expression in TNT T7 coupled reticulocyte lysate system at 10 uM; assay type: functional
Procedure, shortened: (§3)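 Cell-free luciferase expression from Luciferase T7 Control DNA using TNT T7 coupled reticulocyte lysate transcription/translation. Compounds present during reaction; luciferase activity expressed as percentage of untreated control.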

[4] = Inhibition of luciferase expression in TNT T7 coupled reticulocyte lysate system at 0.3 uM; assay type: functional; procedure, shortened: as §3
[5] = biological target: Aryl hydrocarbon receptor nuclear translocator (Homo sapiens) (UniProt P27540); experiment: Inhibition of hypoxia-induced HIF1beta activation in human T47D cells at 10 uM after 4 hrs by Western blotting; assay type: cell-based; procedure, shortened: as §2
[6] = system: T47D; experiment: Inhibition of VEGF protein expression in human T47D cells at 0.3 uM; assay type: functional
Procedure, shortened: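 T47D breast carcinoma cells in DMEM/F12 with 10% FBS, 37 °C. Compound added 30 min before hypoxia (1% O2/94% N2/5% CO2, 16 h). Cell lysate VEGF measured by ELISA and normalised to cellular protein. Secreted VEGF in conditioned medium measured by modified ELISA. Compared with untreated control; one representative experiment in triplicate; significance p < 0.05.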

[7] = system: T47D; experiment: Inhibition of hypoxia-induced secreted VEGF expression in human T47D cells at 0.3 uM after 16 by ELISA; assay type: functional, cell-based
Procedure, shortened: (§4)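 T47D cells given compound before hypoxia (1% O2, 16 h). Secreted VEGF protein in conditioned media measured by modified human VEGF ELISA and compared with normoxic control level.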

[8] = system: T47D; experiment: Inhibition of hypoxia-induced secreted VEGF expression in human T47D cells at 10 uM after 16 by ELISA relative to normoxic control; assay type: functional; procedure, shortened: as §4
[9] = system: T47D; experiment: Inhibition of hypoxia-induced VEGF expression in human T47D cells at 10 uM after 16 hrs by ELISA; assay type: cell-based; procedure, shortened: as §1
[10] = biological target: T1, Hypoxia inducible factors; HIF-1-alpha, HIF-2-alpha (Homo sapiens, UniProt Q16665+Q99814); experiment: Inhibition of hypoxia-induced HIF1 activation in human HeLa cells by luciferase reporter gene assay; assay type: cell-based
[11] = system: T47D; experiment: Inhibition of hypoxia-induced VEGF expression in human T47D cells at 1 uM after 16 hrs by ELISA; assay type: cell-based; procedure, shortened: as §1
[12] = biological target: T1, Hypoxia inducible factors; HIF-1-alpha, HIF-2-alpha; experiment: Inhibition of hypoxia-induced HIF1 activation in human T47D cells after 16 hrs by luciferase reporter gene assay; assay type: cell-based
[13] = system: T47D; experiment: Inhibition of hypoxia-induced secreted VEGF expression in human T47D cells at 1 uM after 16 by ELISA; assay type: functional, cell-based; procedure, shortened: as §4
[14] = biological target: T1, Hypoxia inducible factors; HIF-1-alpha, HIF-2-alpha; experiment: Inhibition of hypoxia-induced HIF1 activation in human T47D cells upto 30 uM after 16 hrs by luciferase reporter gene assay; assay type: cell-based
Procedure, shortened: (§5)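 T47D cells transiently co-transfected with pTK-HRE3-luc and pRL-TK control, preincubated with compounds 30 min at 37 °C, then hypoxia (1% O2/94% N2/5% CO2) 16 h. Firefly luciferase activity normalized to Renilla, expressed as % inhibition versus induced control. Representative experiment, quadruplicate.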

[15] = biological target: T1, Hypoxia inducible factors; HIF-1-alpha, HIF-2-alpha; experiment: Inhibition of hypoxia-induced HIF1 activation in human T47D cells upto 10 uM by luciferase reporter gene assay; assay type: cell-based; procedure, shortened: as §5
[16] = system: T47D; experiment: Inhibition of hypoxia-induced secreted VEGF expression in human T47D cells at 3 uM after 16 by ELISA relative to normoxic control; assay type: functional; procedure, shortened: as §4
[17] = system: T47D; experiment: Inhibition of hypoxia-induced VEGF expression in human T47D cells at 3 uM after 16 hrs by ELISA; assay type: cell-based; procedure, shortened: as §1

| Compound | inhibition [1] | Activity [2] | Activity [3] | Activity [4] | Activity [5] | Activity [6] | Activity [7] | inhibition at 10 µM [8] | Activity [9] | IC50 [10] | inhibition [11] | IC50 [12] | Activity [13] | Activity [14] | Activity [15] | inhibition at 3 µM [16] | Activity [17] |
| --- | --- | --- | --- | --- | --- | --- | --- | --- | --- | --- | --- | --- | --- | --- | --- | --- | --- |
| CC[C@H]1CN2CCc3cc(OC)c(OC)cc3[C@@H]2C[C@@H]1C[C@H]1NCCc2cc(OC)c(OC)cc21 [EMETINE] | 69% | inactive | Active | inactive | inactive | 58.8 pg/mL | Active | – | – | – | – | – | – | – | – | – | – |
| C[C@@H]1C[C@@H]([C@H](O)CC2CC(=O)NC(=O)C2)C(=O)[C@@H](C)C1 [CYCLOHEXIMIDE] | – | inactive | Active | – | inactive | – | inactive | 43% | Active | 36 nM | – | – | – | – | – | – | – |
| CC[C@H]1CN2CCc3cc(O)c(OC)cc3[C@@H]2C[C@@H]1C[C@@]1(O)NCCc2cc(O)c(OC)cc21 [KLUGINE] | – | inactive | Active | inactive | inactive | – | inactive | – | – | – | 56% | 0.2 µM | Active | – | – | – | – |
| CC[C@H]1CN2CCc3cc(OC)c(OC)cc3[C@@H]2C[C@@H]1C[C@@H]1NCCc2cc(O)c(O)cc21 | – | inactive | – | – | inactive | – | inactive | – | – | – | – | – | Active | inactive | inactive | – | – |
| CC[C@H]1CN2CCc3cc(OC)c(OC)cc3[C@@H]2C[C@@H]1C[C@@H]1NCCc2cc(O)c(OC)cc21 [ISOCEPHAELINE] | – | inactive | – | – | inactive | – | inactive | – | – | – | – | 1.1 µM | – | – | – | 69% | Active |
